Results taken from ChEMBL document CHEMBL1124792, “Synthesis and structure-activity relationships of 5-substituted 6,8-difluoroquinolones, including sparfloxacin, a new quinolone antibacterial agent with improved potency” (1990).
Values after ≈ are worked out from the molar mass of the structure shown.

Key:
Type in all cases: functional
Enterobacter cloacae = experiment: In vitro antibacterial activity against Enterobacter cloacae 963
Mus musculus [1] = species: Mus musculus; experiment: Oral efficacy against Pseudomonas aeruginosa 12 on Systemic Infections in Mice
Outline: (§1)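 Groups of at least 10 male Std-ddY mice (20 ± 2 g) were infected ip, with S. pyogenes A65 at 3×10^7 cells or P. aeruginosa 12 at 4×10^3 cells. Compounds were suspended in 0.2% sodium carboxymethylcellulose and given orally at 0 and 6 h postinfection. The result is reported as ED50 in mg/kg.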

Enterococcus faecalis = experiment: In vitro antibacterial activity against Streptococcus faecalis 2473
Outline: (§2)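 Two-fold agar dilution MIC on Mueller-Hinton agar (pH 7.4), following the Japan Society of Chemotherapy MIC Committee method. Inoculum was about 10⁶ CFU, and growth was read after 20 h at 37 °C. MIC is reported in µg/mL.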

Mus musculus [2] = species: Mus musculus; experiment: Oral efficacy against Streptococcus pyogenes A65 on Systemic Infections in Mice; outline: as §1
Moraxella bovis = experiment: In vitro antibacterial activity against glucose nonfermenter Moraxella bovis P-7101; outline: as §2
Staphylococcus aureus [3] = experiment: In vitro antibacterial activity against Staphylococcus aureus 50774; outline: as §2
Staphylococcus aureus [4] = experiment: In vitro antibacterial activity against Staphylococcus aureus 209P JC-1; outline: as §2
Klebsiella pneumoniae = experiment: In vitro antibacterial activity against Klebsiella pneumoniae 13; outline: as §2
Escherichia coli [5] = experiment: In vitro antibacterial activity against Escherichia coli NIHJ JC-2; outline: as §2
Pseudomonas aeruginosa [6] = experiment: In vitro antibacterial activity against Pseudomonas aeruginosa 12; outline: as §2
Streptococcus pyogenes = experiment: In vitro antibacterial activity against Streptococcus pyogenes A65; outline: as §2
Escherichia coli [7] = experiment: In vitro antibacterial activity against Escherichia coli P-5101; outline: as §2
Pseudomonas aeruginosa [8] = experiment: In vitro antibacterial activity against Pseudomonas aeruginosa IFO 3445; outline: as §2
Serratia marcescens [9] = experiment: In vitro antibacterial activity against Serratia marcescens S-9
Outline: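 MIC (µg/mL) by 2-fold agar dilution on Mueller-Hinton agar (pH 7.4), following the Japan Society of Chemotherapy MIC Committee method. Inoculum of about 10⁶ CFU. Growth was read after 20 h at 37 °C.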

[10] = system: Staphylococcus epidermidis; experiment: In vitro antibacterial activity against Streptococcus epidermis 8; outline: as §2
Serratia marcescens [11] = experiment: In vitro antibacterial activity against Serratia marcescence S-9; outline: as §2

| Compound | MIC (Enterobacter cloacae) [µg/mL] | MIC (Enterococcus faecalis) [µg/mL] | MIC (Moraxella bovis) [µg/mL] | MIC (Staphylococcus aureus [3]) [µg/mL] | MIC (Staphylococcus aureus [4]) [µg/mL] | MIC (Klebsiella pneumoniae) [µg/mL] | MIC (Escherichia coli [5]) [µg/mL] | MIC (Pseudomonas aeruginosa [6]) [µg/mL] | MIC (Streptococcus pyogenes) [µg/mL] | MIC (Escherichia coli [7]) [ng/mL] | MIC (Pseudomonas aeruginosa [8]) [µg/mL] | MIC [10] [µg/mL] | MIC (Serratia marcescens [11]) [µg/mL] | ED50 (Mus musculus [1]) [mg/kg] | ED50 (Mus musculus [2]) [mg/kg] | MIC (Serratia marcescens [9]) [µg/mL] |
| --- | --- | --- | --- | --- | --- | --- | --- | --- | --- | --- | --- | --- | --- | --- | --- | --- |
| O=C(O)c1cn(C2CC2)c2c(F)c(N3CCNCC3)c(F)c(F)c2c1=O | 0.025 (≈ 0.0681 µM) | 3.13 (≈ 8.52 µM) | 3.13 (≈ 8.52 µM) | 0.39 (≈ 1.06 µM) | 0.2 (≈ 0.544 µM) | 0.05 (≈ 0.136 µM) | 0.0125 (≈ 0.034 µM) | 0.39 (≈ 1.06 µM) | 3.13 (≈ 8.52 µM) | 12.5 (≈ 0.034 µM) | 0.78 (≈ 2.12 µM) | 0.2 (≈ 0.544 µM) | – | 3.87 | 25 | 0.1 (≈ 0.272 µM) |
| O=C(O)c1cn(C2CC2)c2cc(N3CCNCC3)c(F)cc2c1=O [CIPROFLOXACIN] | – | 1.56 (≈ 4.71 µM) | 3.13 (≈ 9.45 µM) | 0.2 (≈ 0.604 µM) | 0.1 (≈ 0.302 µM) | 0.025 (≈ 0.0754 µM) | – | – | 0.2 (≈ 0.604 µM) | 6.3 (≈ 0.019 µM) | 0.2 (≈ 0.604 µM) | 0.1 (≈ 0.302 µM) | – | 2.78 | 23.9 | 0.05 (≈ 0.151 µM) |
| CC1CN(c2c(F)c(Cl)c3c(=O)c(C(=O)O)cn(C4CC4)c3c2F)CCN1 (stereo not given) | 0.05 (≈ 0.126 µM) | 0.78 (≈ 1.96 µM) | 1.56 (≈ 3.92 µM) | 0.1 (≈ 0.251 µM) | 0.1 (≈ 0.251 µM) | 0.05 (≈ 0.126 µM) | 0.0125 (≈ 0.0314 µM) | 0.39 (≈ 0.98 µM) | 0.78 (≈ 1.96 µM) | 12.5 (≈ 0.0314 µM) | 0.78 (≈ 1.96 µM) | 0.1 (≈ 0.251 µM) | 0.2 (≈ 0.503 µM) | 1.65 | – | – |
| Nc1c(F)c(N2CCNCC2)c(F)c2c1c(=O)c(C(=O)O)cn2C1CC1 | 0.0125 (≈ 0.0343 µM) | 0.39 (≈ 1.07 µM) | 0.39 (≈ 1.07 µM) | 0.05 (≈ 0.137 µM) | 0.05 (≈ 0.137 µM) | 0.025 (≈ 0.0686 µM) | 0.0063 (≈ 0.0173 µM) | 0.1 (≈ 0.274 µM) | 0.2 (≈ 0.549 µM) | 6.3 (≈ 0.0173 µM) | 0.39 (≈ 1.07 µM) | 0.05 (≈ 0.137 µM) | – | 1.56 | 170 | 0.05 (≈ 0.137 µM) |

Continued, in another order:

| MIC (Enterobacter cloacae) [µg/mL] | MIC (Enterococcus faecalis) [µg/mL] | MIC (Moraxella bovis) [µg/mL] | MIC (Staphylococcus aureus [3]) [µg/mL] | MIC (Staphylococcus aureus [4]) [µg/mL] | MIC (Klebsiella pneumoniae) [µg/mL] | MIC (Escherichia coli [5]) [µg/mL] | MIC (Pseudomonas aeruginosa [6]) [µg/mL] | MIC (Streptococcus pyogenes) [µg/mL] | MIC (Escherichia coli [7]) [ng/mL] | MIC (Pseudomonas aeruginosa [8]) [µg/mL] | MIC [10] [µg/mL] | MIC (Serratia marcescens [11]) [µg/mL] | Compound | ED50 (Mus musculus [1]) [mg/kg] | ED50 (Mus musculus [2]) [mg/kg] | MIC (Serratia marcescens [9]) [µg/mL] |
| --- | --- | --- | --- | --- | --- | --- | --- | --- | --- | --- | --- | --- | --- | --- | --- | --- |
| 0.025 (≈ 0.0661 µM) | 0.39 (≈ 1.03 µM) | 0.39 (≈ 1.03 µM) | 0.025 (≈ 0.0661 µM) | 0.025 (≈ 0.0661 µM) | 0.0125 (≈ 0.033 µM) | 0.006 (≈ 0.0159 µM) | 0.2 (≈ 0.529 µM) | 0.39 (≈ 1.03 µM) | 6.3 (≈ 0.0166 µM) | 0.2 (≈ 0.529 µM) | 0.025 (≈ 0.0661 µM) | 0.05 (≈ 0.132 µM) | CC1CN(c2c(F)c(N)c3c(=O)c(C(=O)O)cn(C4CC4)c3c2F)CCN1 (stereo not given) | 1.11 | 6.54 | – |
| 0.0125 (≈ 0.033 µM) | 0.39 (≈ 1.03 µM) | 0.2 (≈ 0.529 µM) | 0.025 (≈ 0.0661 µM) | 0.025 (≈ 0.0661 µM) | 0.0125 (≈ 0.033 µM) | 0.0063 (≈ 0.0166 µM) | 0.1 (≈ 0.264 µM) | 0.2 (≈ 0.529 µM) | 6.3 (≈ 0.0166 µM) | 0.2 (≈ 0.529 µM) | 0.025 (≈ 0.0661 µM) | – | C[C@H]1CN(c2c(F)c(N)c3c(=O)c(C(=O)O)cn(C4CC4)c3c2F)CCN1 | 0.84 | 5.06 | 0.05 (≈ 0.132 µM) |
| 0.1 (≈ 0.255 µM) | 0.39 (≈ 0.994 µM) | 0.78 (≈ 1.99 µM) | 0.025 (≈ 0.0637 µM) | 0.025 (≈ 0.0637 µM) | 0.1 (≈ 0.255 µM) | 0.0125 (≈ 0.0319 µM) | 0.78 (≈ 1.99 µM) | 0.39 (≈ 0.994 µM) | 12.5 (≈ 0.0319 µM) | 0.78 (≈ 1.99 µM) | 0.0125 (≈ 0.0319 µM) | 0.39 (≈ 0.994 µM) | C[C@@H]1CN(c2c(F)c(N)c3c(=O)c(C(=O)O)cn(C4CC4)c3c2F)C[C@@H](C)N1 (relative stereo) | 6.33 | 7.38 | – |
| 0.05 (≈ 0.132 µM) | 1.56 (≈ 4.13 µM) | 0.78 (≈ 2.07 µM) | – | 0.39 (≈ 1.03 µM) | 0.05 (≈ 0.132 µM) | 0.1 (≈ 0.265 µM) | 0.39 (≈ 1.03 µM) | 0.39 (≈ 1.03 µM) | 6.3 (≈ 0.0167 µM) | 0.39 (≈ 1.03 µM) | – | – | C[C@@H]1CN(c2c(F)cc3c(=O)c(C(=O)O)cn(C4CC4)c3c2F)C[C@H](C)N1 | 1.41 | 8.64 | 0.2 (≈ 0.53 µM) |
| – | – | – | – | 0.2 (≈ 0.529 µM) | – | 0.05 (≈ 0.132 µM) | 0.78 (≈ 2.06 µM) | – | – | – | – | – | CC1CNCCN1c1c(F)c(N)c2c(=O)c(C(=O)O)cn(C3CC3)c2c1F (stereo not given) | – | – | – |
| – | – | – | – | 0.05 (≈ 0.127 µM) | – | 0.025 (≈ 0.0637 µM) | 0.78 (≈ 1.99 µM) | – | – | – | – | – | CC1(C)CN(c2c(F)c(N)c3c(=O)c(C(=O)O)cn(C4CC4)c3c2F)CCN1 | – | – | – |
